The record followed here is ChEMBL document CHEMBL4145613, “Succinimide-Based Conjugates Improve IsoDGR Cyclopeptide Affinity to αvβ3 without Promoting Integrin Allosteric Activation” (J Med Chem, 2018).

Series [1] concerns the target T1, Integrin alpha-V/beta-3 (Homo sapiens, UniProt P05106+P06756). The series can be described thus: Allosteric activation of integrin alphaVbeta3 receptor in human MSR3 […] assessed as increase in anti-beta3 LIBS integrin antibody AP5 binding at 500 uM incubated for 90 mins by flow cytometry. The series is classed as cell-based. The settings on record: 1.5 h.

Series [2] deals with T1, Integrin alpha-V/beta-3. Briefly: Binding affinity to human integrin alphaVbeta3 receptor using acetyl-CisoDGRCGVRSSSRTPSDKY-bio probe and streptavidin-peroxidase conjugate incubated for 3 hrs by competitive binding assay. The series is classed as protein-complex assay. The method, boiled down:
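Ki reported with its standard error from several independent experiments, each run in duplicate. Groups were compared by one-way ANOVA with Dunnett's post-test.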

Series [3] addresses T1, Integrin alpha-V/beta-3. The series can be described thus: Allosteric activation of integrin alphaVbeta3 receptor in human MSR3 […] assessed as increase in anti-beta3 LIBS integrin antibody AP5 binding at 5 uM incubated for 90 mins by flow cytometry. The series is classed as cell-based. The settings on record: 1.5 h.
Series [4] concerns the target T1, Integrin alpha-V/beta-3. Briefly: Binding affinity to integrin alphaVbeta3 receptor in human MSR3 cell membranes assessed as change in STD spectra incubated for 2 hrs by NMR spectroscopy relative to untreated control. The gist of the method: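 Saturation transfer difference NMR used ligand at 1 mM with native membranes prepared from MSR3 melanoma cells (75-125 x10^6 cells). These cells express high αvβ3, as checked by FACS. Ligand protons nearest the receptor were identified from transferred saturation.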

Series [5] concerns the target T1, Integrin alpha-V/beta-3. The series can be described thus: Binding affinity to integrin alphaVbeta3 receptor in human MSR3 cell membranes incubated for 2 hrs by Tr-NOESY NMR spectroscopy.
Series [6] has as its target T1, Integrin alpha-V/beta-3. The series can be described thus: Binding affinity to integrin alphaVbeta3 receptor in EDTA pre-treated human MSR3 cell membranes incubated for 2 hrs by NMR spectroscopy. The method, boiled down: (§1)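 Ligand (1 mM) NMR-observed with native membranes prepared from human melanoma MSR3 cells (75-125 x10^6 cells), whose high αvβ3 expression was confirmed by FACS. Line 1 used saturation transfer difference (STD) to map the ligand protons closest to the receptor. Line 2 used transferred NOE, comparing NOEs with and without membranes.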

The target in series [7] is T1, Integrin alpha-V/beta-3. The series can be described thus: Binding affinity to integrin alphaVbeta3 receptor in EDTA pre-treated human MSR3 cell membranes incubated for 2 hrs by Tr-NOESY NMR spectroscopy. The method, boiled down: as §1
The target of series [8] is T1, Integrin alpha-V/beta-3. The series can be described thus: Allosteric activation of integrin alphaVbeta3 receptor in human MSR3 […] assessed as increase in monoclonal antibody LM609 binding at 500 uM incubated for 90 mins by flow cytometry. The format is cell-based. The settings on record: 1.5 h.

pKi: −log10 of the molar value. Active and inactive are the calls of the source. The rule behind the calls is not given here. Numbered stars: 1 amine (or outer) side, 2 acyl side, 3 side chain; on linkers, the order of the positions; unused ones are H or OH. Bridge positions count the residues as written; N and C are the ends. Square brackets hold non-standard residues; d marks the D form. Peptide text beside a SMILES is read from it. * marks the point of attachment. X2 = O=C(O)CN1CCN(CC(=O)O)CCN(CC(=O)NCCN2C(=O)CC(*)C2=O)CC1; X1 = NC(=O)[C@H]1CC[C@H](CN2C(=O)CC(*)C2=O)CC1; Succinimide(1-Et,3-yl) = CCN1C(=O)CC(*)C1=O; βAsp = O=C(O)[C@H](CC(=O)[*:2])N[*:1]

In the case of `N=C(N)NCCC[C@@H]1NC(=O)CNC(=O)C[C@@H](C(=O)O)NC(=O)CNC(=O)[C@H](CS)NC(c2ccccc2)C(=O)NC1=O` (stereo not given in full), the Activity entry in series [1] is reported as “Not Active”.

As to `N=C(N)NCCC[C@@H]1NC(=O)CNC(=O)C[C@@H](C(=O)O)NC(=O)[C@H](CS)NCC(=O)NC(=O)C(c2ccccc2)NC1=O` (stereo not given in full), the Activity entry in series [1] is reported as “Not Active”.

Consider `CCN1C(=O)CC(SC[C@@H]2NC(=O)CNC(=O)[C@H](CCCNC(=N)N)NC(=O)CNC(=O)C[C@@H](C(=O)O)NC(=O)CNC2=O)C1=O` (stereo not given in full) (GRGC(Succinimide(1-Et,3-yl))GD-OH; lactam N-6), for which the pKi in series [2] was 7.58. Moreover, the Activity result is “Not Active” in series [1], “Not Active” in series [3], above 50% in series [4] and above 50% in series [5].

In series [2], `N=C(N)NCCC[C@@H]1NC(=O)CNC(=O)C[C@@H](C(=O)O)NC(=O)CNC(=O)[C@H](CSC2CC(=O)N(C[C@H]3CC[C@H](C(N)=O)CC3)C2=O)NC(=O)CNC1=O` (stereo not given in full) (GRGC(X1)GD-OH; lactam N-6) showed a pKi of 7.70. Besides, the Activity result is “Not Active” in series [1], “Not Active” in series [3], above 50% in series [4] and above 50% in series [5]. Further, the result in series [6] and in series [7] was inactive.

In series [2], `N=C(N)NCCC[C@@H]1NC(=O)CNC(=O)C[C@@H](C(=O)O)NC(=O)CNC(=O)[C@H](CSC2CC(=O)N(CCNC(=O)CN3CCN(CC(=O)O)CCN(CC(=O)O)CC3)C2=O)NC(=O)CNC1=O` (stereo not given in full) (GRGC(X2)GD-OH; lactam N-6) showed a negative logarithm of the Ki (pKi) of 7.67. Besides, the Activity entry in series [1] and in series [3] was “Not Active” each time.

Turning to `N=C(N)NCCC[C@@H]1NC(=O)CNC(=O)C[C@@H](C(=O)O)NC(=O)[C@H](CS)NC(=O)CNC1=O` (GRGCD-OH; lactam N-5), the Activity result in series [1] is “Not Active”.

For the compound `N=C(N)NCCC[C@@H]1NC(=O)CNC(=O)C[C@@H](C(=O)O)NC(=O)CNC(=O)[C@H](CS)NC(=O)CNC1=O` (GRGCGD-OH; lactam N-6), the Activity entry in series [8] and in series [1] was “Not Active” each time.

For `N=C(N)NCCC[C@@H]1NC(=O)CNC(=O)C[C@@H](C(=O)O)NC(=O)[C@H](CS)NC(=O)CNC(=O)CNC1=O` (GRGGCD-OH; lactam N-6), the Activity entry in series [1] is “Not Active”.

With `N=C(N)NCCC[C@@H]1NC(=O)CNC(=O)[C@H](CC(=O)O)NC(=O)[C@@H](N)CSSC[C@@H](C(=O)O)NC1=O` (H-CDGRC-OH; disulfide 1-5), the result in series [4] and in series [5] was inactive.

As for `N=C(N)NCCC[C@@H]1NC(=O)CNC(=O)C[C@@H](C(=O)O)NC(=O)[C@@H](N)CSSC[C@@H](C(=O)O)NC1=O` (H-C[βAsp]GRC-OH; disulfide 1-5), the Activity result in series [1] is listed as “Not Active”.

`N=C(N)NCCC[C@@H]1NC(=O)[C@H](CS)NC(=O)[C@@H](Cc2ccccc2)NC(=O)[C@H](CC(=O)O)NC(=O)CNC1=O` (cyclo(RGD[dF]C)) had a pKi in series [2] of 8.20.
